Source: PubChem BioAssay (Johns Hopkins Ion Channel Center)
In the library only some 3.5% were active in any assay of this set; here they are far more common.
MrgX1 agonist = agonists of human MrgX1 receptor; Q96LB2; MrgX1-HEK293 cells, Fluo-4 calcium fluorescence, agonist mode; stronger effect = higher value; B-score at 10 µM; actives 0.44% (n = 310,000); AID 588627;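 active means calcium response B-score plate-corrected fluorescence ratio at least 3 library SD, with starting fluorescence B-score inside 5 SD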
Target sequence (Q96LB2 whole entry, looked up): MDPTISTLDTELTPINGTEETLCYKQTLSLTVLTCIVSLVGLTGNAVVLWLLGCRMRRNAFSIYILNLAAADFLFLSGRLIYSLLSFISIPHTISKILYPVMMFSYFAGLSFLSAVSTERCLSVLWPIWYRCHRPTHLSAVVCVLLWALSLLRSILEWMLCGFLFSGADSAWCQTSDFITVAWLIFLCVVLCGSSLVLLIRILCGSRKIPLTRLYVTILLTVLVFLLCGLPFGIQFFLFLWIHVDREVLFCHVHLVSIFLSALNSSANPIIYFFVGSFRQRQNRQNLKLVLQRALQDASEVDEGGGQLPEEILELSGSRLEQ
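Test system: HEK293 cells stably expressing human MrgX1 receptor; amount: 15,000 cells per well; doses: compound delivered in addition one of three; times: overnight plating before 1 h dye loading; detection: Fluo-4 NW calcium-flux fluorescence, kinetic read; read-out basis: B-scored fluorescence response ratio; controls: positive and negative controls per plate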
RGS4 act = potentiators or activators of RGS4; AID 463111; B-score at 10 µM; actives 0.92% (n = 310,000); HEK293 M3R/inducible RGS4, carbachol calcium flux Fluo4; stronger effect = lower value;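 active means B-score of the integrated calcium signal more than 4 SD below the library mean, with starting fluorescence not abnormally high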;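 further: negative B-score means reduced calcium response which marks RGS4 activation or potentiation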
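test system = M3R-expressing HEK293 line, RGS4 induced by doxycycline | probe or stimulus = carbachol at ECmax as muscarinic agonist stimulus | timing = dye loading 30 min 37 °C, buffer rest 30 min RT | signal = calcium dye Fluo4 fluorescence | evaluation = B score from integrated fluorescence ratio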
MrgX1 PAM = allosterically activates human MrgX1 receptor signaling; MrgX1-HEK293, Fluo-4 calcium flux, FDSS; stronger effect = higher value; B-score at 10 µM; actives 0.63% (n = 310,000);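 active means plate-corrected calcium response at least 3 library SD above typical, normal starting fluorescence, not activating the receptor alone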;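 further: compound read alongside a low EC10 to EC30 dose of BAM8-22 agonist; peak minus trough fluorescence over baseline measured at the second addition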
RGS4 inh = inhibitors of human RGS4; P49798; HEK293 M3R/RGS4 inducible, Fluo-4 calcium flux; stronger effect = higher value; triggered by carbachol at its EC20; B-score at 10 µM; actives 0.45% (n = 310,000); AID 463165;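 active means B-score, a plate-corrected calcium signal, over three deviations above library mean, with baseline fluorescence within five deviations of library mean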;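 further: RGS4 expression induced by doxycycline in cells with stable M3 receptor; B-score is computed from the integrated fluorescence ratio over baseline after carbachol; higher B-score means a larger calcium signal and so more RGS4 inhibition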
Target sequence (P49798 whole entry, looked up): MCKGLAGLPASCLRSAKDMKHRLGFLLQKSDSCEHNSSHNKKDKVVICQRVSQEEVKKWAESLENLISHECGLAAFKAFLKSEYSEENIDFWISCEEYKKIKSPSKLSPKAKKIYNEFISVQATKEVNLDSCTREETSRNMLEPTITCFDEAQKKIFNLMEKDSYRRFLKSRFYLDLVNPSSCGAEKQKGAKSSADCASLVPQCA
MrgX1 antag = blocks BAM8-22 activation of human MrgX1 receptor; Q96LB2; MRGX1-HEK293 calcium flux, Fluo-4, BAM8-22 antagonism; stronger effect = lower value; B-score at 10 µM; actives 1.3% (n = 310,000);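 active means calcium-response B-score plate-corrected more than 3 library SD below zero, starting fluorescence within 5 deviations, no agonist response on first addition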;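 further: peak minus trough fluorescence over baseline after final BAM8-22 challenge near maximal dose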
Large screens that a line does not name were inactive.

O=C(c1ccccc1)c1ccc(OCCCN2CCCCC2)cc1	RGS4 act -7.2
CC(=O)c1cccc(NC(=O)NNC(=O)c2ccc(-c3ccccc3)cc2)c1	none
COCc1c(C#N)c(NCCc2ccccc2)nc(C)c1[N+](=O)[O-]	MrgX1 antag -6.3
O=C(CN1CCN(S(=O)(=O)N2CCOCC2)CC1)Nc1cc(Cl)ccc1Cl	none
Cc1ccc(C(=O)OCC(=O)N(CCc2ccccc2)Cc2ccccc2)cc1S(=O)(=O)N1CCOCC1	none
O=[N+]([O-])CC(c1ccc(F)cc1)c1c[nH]c2ccccc12 (stereo not drawn)	MrgX1 PAM 6.5
COc1ccc(OC(C)c2ccc(C#N)c(=O)[nH]2)cc1 (stereo not drawn)	none
Nc1ccc(-c2nc3ccc([N+](=O)[O-])cc3[nH]2)cc1	none
CC1CCN(CC(CS(=O)(=O)c2ccc([N+](=O)[O-])cc2)N2CCC(C)CC2)CC1 (stereo not drawn)	MrgX1 antag -5.2
CC(=O)NC(NC(=S)Nc1ccc(N=Nc2ccccc2C)cc1C)C(Cl)(Cl)Cl (stereo not drawn)	MrgX1 antag -4.6
Cc1ccc(-c2csc(N/N=C/c3ccco3)n2)cc1	none
Cc1ccc(C)c(N2CCN(C(=O)CCCN3C(=S)NC(C)(C)CC3C)CC2)c1 (stereo not drawn)	MrgX1 antag -4.6
Nc1cc(N)c(OCC(F)(F)F)cc1OCC(F)(F)F	RGS4 inh 6.7
O=C(NNC(=O)C12CC3CC(CC(C3)C1)C2)c1ccccc1[N+](=O)[O-]	none
COc1ccc(N=C2S/C(=C\c3ccc(N4CCOCC4)o3)C(=O)N2CCc2c[nH]c3ccccc23)cc1	MrgX1 antag -7.1
CCn1c(CC(=O)Nc2ccc(C)cc2)nnc1SCC(=O)NCCc1ccccc1	MrgX1 antag -5.5
CCOc1c([N+](=O)[O-])cc2c(C)c(C(=O)N3CCN(C)CC3)oc2c1OCC	none
O=C(/C=C/c1ccc(OC(F)F)cc1)Nc1cccc(S(=O)(=O)N2CCOCC2)c1	none
Cc1cc(C)cc(OCC(=O)Nc2cccc(-c3nnc(-c4ccco4)o3)c2)c1	RGS4 act -7.6
COc1ccccc1C(C#N)N1N=C(C)CC1c1ccccc1 (stereo not drawn)	MrgX1 agonist 28
CC(C)(C)C(=O)NC(=S)NNC(=O)c1ccc(Cl)cc1Cl	RGS4 act -7
Nc1nonc1-n1nnc(C(=O)N/N=C/c2ccc(Cl)cc2Cl)c1CN1CCOCC1	none
CC12CCC(C/C1=N\OC(=O)c1c(F)cccc1F)C2(C)C (stereo not drawn)	MrgX1 agonist 53.8
OC(COc1ccccc1Cl)CN1CCN(CC(O)COc2ccccc2Cl)CC1 (stereo not drawn)	RGS4 act -7.7
N#CCCCN1C(=O)C(=C(C#N)C#N)c2ccccc21	MrgX1 agonist 33
Cc1cc(C)[n+](-c2ccc(C(C)C)cc2)c2[nH]c(=O)[nH]c(=O)c12	RGS4 act -9
Cc1c(Br)c([N+](=O)[O-])nn1CC(=O)NCc1ccccc1	none
Cc1nc2cc(C(=O)O)ccc2n1-c1ccccc1	none
NNC(=O)Nc1cccc(C(F)(F)F)c1	MrgX1 PAM 11.9
N#Cc1ccc(CN2C(=O)NC3(CCCCCC3)C2=O)cc1	none
O=C(Cc1ccccc1)NCC(=O)N1CCC1	none
Cc1ccc(-n2nc(C)c(/C=N/n3c(C)n[nH]c3=S)c2Cl)cc1	none
Cc1ccc(NC(=O)CCC(=O)c2cccs2)cc1F	none
CCOC(=O)c1ccc(Nc2nc(-c3cccnc3)nc3ccccc23)cc1	RGS4 act -7.1
O=S(=O)(NC(=NCc1ccccc1)c1ccccc1)c1ccccc1	none
CN1CCC(OC(=O)c2ccccc2Cl)CC1	RGS4 act -7.19
CCCCn1c(N)c(N(CCOC)C(=O)CSc2nnc(C)n2-c2ccc(OC)cc2)c(=O)[nH]c1=O	none
COc1ccc(CN2CCN(CCSc3ccc(C)cc3)CC2)c(OC)c1OC	none
CC(=O)n1c(-c2ccccc2)c(CO)c2ccccc21	MrgX1 PAM 22
COc1ccc(S(=O)(=O)N2CCN(C(=O)c3ccc([N+](=O)[O-])o3)CC2)cc1	none
CC(C)CN1C(=O)/C(=C(/C#N)C(=O)NC2CCCCC2)c2ccccc21	MrgX1 PAM 8.2
Cn1nnnc1Sc1c(Cl)cccc1[N+](=O)[O-]	MrgX1 antag -5.57
O=C(NCC1CCCO1)c1nn2c(C(F)(F)F)cc(-c3cc(Br)cs3)nc2c1Br (stereo not drawn)	MrgX1 agonist 33
O=C(NCCc1ccc(Cl)cc1)c1ccc(CS(=O)Cc2ccccc2Cl)o1 (stereo not drawn)	RGS4 act -8.4
Cc1ccc(NC2CCCN(C(=O)CSc3ccncc3)C2)cc1C (stereo not drawn)	none
COCC(C)n1c(SCc2ccc(C(=O)OC)cc2)nc2ccccc2c1=O (stereo not drawn)	none
O=C(O)Cc1sc(Nc2cccc3ccccc23)nc1-c1ccc(Cl)cc1	none
N=C1/C(=C\c2ccc(-c3cccc(C(=O)O)c3)o2)C(=O)N=C2SC=C(c3ccccc3)N12	MrgX1 PAM 7.05
Cc1cc(C(=O)Nc2c(C)nn(Cc3ccc(F)cc3)c2C)on1	MrgX1 antag -4.9
O=C(NCCc1ccccc1Cl)C1CCC(=O)N(CC2CCCCC2)C1 (stereo not drawn)	none
O=[N+]([O-])c1ccccc1S(=O)(=O)Oc1ccc(/C=N/n2cnnc2)cc1	none
O=C(CN1C(=O)NC2(CCCC2)C1=O)N1CCN(c2cccc(C(F)(F)F)c2)CC1	none
CCOCCOC(=O)C(C)Oc1ccc(Oc2ncc(Cl)cc2Cl)cc1 (stereo not drawn)	none
COc1ccc(C(=O)CN2C(=O)NC3(CCCc4ccccc43)C2=O)cc1 (stereo not drawn)	RGS4 act -7.5
O=C1CC(c2cc(-c3ccccc3)no2)C1	none
CCc1ccc(NC(=O)CS(=O)CC(=O)Nc2ccc(-n3cnnn3)c(C)c2)cc1 (stereo not drawn)	none
O=C(N/N=C/c1ccccc1F)c1cccc(NC(=O)c2ccccc2Cl)c1	MrgX1 PAM 8.44
Cc1cccn2c(=O)c(C=O)c(Cl)nc12	none
O=S(=O)(c1cnc(Cl)c(Cl)c1)N1CCN(c2ncccn2)CC1	none
CCc1nnc(N/N=C/c2ccc(N3CCC(C)CC3)c([N+](=O)[O-])c2)n1N	none
CNc1ccc(Oc2nc([N+](=O)[O-])nn2C)cc1	none
CC(=O)c1sc(NC(=O)c2ccc(Cn3cc(Br)cn3)o2)nc1C	MrgX1 PAM 6.5
Cc1cc(/C=N/n2c(COc3ccccc3C)nc3ccccc3c2=O)c(O)c([N+](=O)[O-])c1	MrgX1 antag -6.5
N#C/C(=C\c1ccc2c(c1)OCO2)C(N)=S	MrgX1 PAM 7.5
C(=N\Nc1nc(-c2ccccc2)cs1)/c1ccco1	MrgX1 antag -6.66
COC(=O)[C@@H]1C(c2c(OC)cc(OC)cc2OC)=NO[C@H]1C(=O)OC	MrgX1 antag -6.2
Cc1cc2ncc(-c3cccs3)nc2cc1C	none
